The source made the active and inactive calls. The calls are words filed in the database; no cut-off is given here.
How the values were obtained:
[1] = species: Mus musculus; assay: Toxicity in CF1 mouse; assay type: organism-based; conditions: in vivo
[2] = test system: Mus musculus; assay: Antitumor activity against mouse EAC allografted in CF1 mouse assessed as host survival on day 7 at 20 mg/kg, ip qd for 7 days; assay type: functional, organism-based; parameters: dose 20 mg/kg
[3] = test system: Mus musculus; assay: Antiinflammatory activity in CF1 mouse assessed as increase in foot weight at 20 mg/kg, ip administered 3 hrs and 30 mins prior to carrageenan-challenge measured after 3 hrs (reference value: 97 +/- 10 mg); assay type: functional; conditions: route intraperitoneal
[4] = test system: Mus musculus; assay: Antitumor activity against mouse EAC allografted in CF1 mouse assessed as tumor growth inhibition at 20 mg/kg, ip qd for 7 days (reference value: 0%); assay type: functional; conditions: 168 h, route intraperitoneal
[5] = test system: Mus musculus; assay: Antiinflammatory activity in CF1 mouse assessed as inhibition of carrageenan-induced paw edema at 20 mg/kg, ip administered 3 hrs and 30 mins prior to carrageenan-challenge measured after 3 hrs (reference value: 0%); assay type: functional; conditions: route intraperitoneal
[6] = test system: Mus musculus; assay: Antitumor activity against mouse EAC allografted in CF1 mouse assessed as ascrit fluid volume at 20 mg/kg, ip qd for 7 days (reference value: 6.63 +/- 1.24 mL); assay type: functional; conditions: route intraperitoneal
[7] = test system: Mus musculus; assay: Antitumor activity against mouse P388 cells allografted in DBA/2 mouse assessed as host survival on day 7 at 20 mg/kg, ip qd for 2 weeks; assay type: functional; conditions: route intraperitoneal
How it was run: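 P388 leukemia in male DBA/2 mice (20 g): 10⁶ cells implanted on day 0. Compounds were given ip at 20 (mg/kg)/day for 2 weeks. Survival was expressed as T/C by the NIH protocol; T/C > 120 counted as significant. 5-Fluorouracil was the internal standard.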

[8] = test system: Rattus norvegicus; assay: Antipyretic activity in Sprague-Dawley rat assessed as decrease in yeast/mycobacterium butyricum-induced increase temperature at 5 mg/kg, ip; assay type: functional, organism-based; parameters: dose 5 mg/kg
[9] = test system: Mus musculus; assay: Analgesic activity in CF1 mouse assessed as inhibition of acetic acid-induced writhing reflex measured for 10 mins at 20 mg/kg,ip administration 5 mins prior to test by […]; assay type: functional, organism-based; parameters: dose 20 mg/kg
[10] = test system: Mus musculus; assay: Analgesic activity in CF1 mouse assessed as inhibition of acetic acid-induced pain measured for 10 mins at 5 mg/kg,ip administration 5 mins prior to test by […]; assay type: functional, organism-based; parameters: dose 5 mg/kg
[11] = test system: Mus musculus; assay: Antitumor activity against mouse P388 cells allografted in DBA/2 mouse assessed as tumor growth inhibition at 20 mg/kg, ip qd for 2 weeks (reference value: 100%); assay type: functional; conditions: route intraperitoneal
How it was run: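 DBA/2 male mice (20 g) implanted with 10^6 P-388 cells on day 0, then dosed ip at 20 mg/kg/day for 2 weeks. T/C computed by the NIH protocol; T/C ≥120 counted as significant. 5-Fluorouracil served as internal standard.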

[12] = test system: Mus musculus; assay: Immunosuppressive activity in mouse splenic lymphocytes isolated from 25 mg/kg, ip on days 2,3 and 4 treated CF1 mouse assessed as reduction in sheep red blood cell antigen-induced plaque-forming response (reference value: 100%); parameters: scale not given: the % may be the effect or the level left; conditions: route intraperitoneal
[13] = test system: Mus musculus; assay: Analgesic activity in CF1 mouse assessed as inhibition of acetic acid-induced pain measured for 10 mins at 2.5 mg/kg,ip administration 5 mins prior to test by […]; assay type: functional, organism-based; parameters: dose 2.5 mg/kg
[14] = test system: Rattus norvegicus; assay: Antipyretic activity in Sprague-Dawley rat assessed as decrease in yeast/mycobacterium butyricum-induced increase temperature at 2.5 mg/kg, ip; assay type: functional, organism-based; parameters: dose 2.5 mg/kg
[15] = test system: Mus musculus; assay: Antiinflammatory activity in CF1 mouse assessed as inhibition of carrageenan-induced paw edema at 10 mg/kg, ip administered 3 hrs and 30 mins prior to carrageenan-challenge measured after 3 hrs (reference value: 0%); assay type: functional; conditions: route intraperitoneal
[16] = test system: Mus musculus; assay: Antiinflammatory activity in CF1 mouse assessed as increase in foot weight at 10 mg/kg, ip administered 3 hrs and 30 mins prior to carrageenan-challenge measured after 3 hrs (reference value: 97 +/- 10 mg); assay type: functional; conditions: route intraperitoneal
[17] = Acute toxicity in CF1 mouse; assay type: organism-based; conditions: in vivo
[18] = test system: Mus musculus; assay: Immunosuppressive activity in mouse splenic lymphocytes isolated from 0.1 mg, ip on days 2,3 and 4 treated CF1 mouse assessed as reduction in sheep red blood cell antigen-induced plaque-forming response (reference value: 100%); parameters: scale not given: the % may be the effect or the level left

SMILES | Activity [1] | Activity [2] | Activity [3] | inhibition in vivo at 20 mg/kg [4] | inhibition in vivo at 20 mg/kg [5] | Activity [6] | Survival [7] | Activity [8] | inhibition [9] | Activity [10] | T/C [11] | Activity [12] | Activity [13] | Activity [14] | inhibition in vivo at 10 mg/kg [15] | Activity [16] | LD50 [17] | Activity [18]
N#CCOC(=O)CCCCCNC(=O)OCc1ccccc1 | Non-toxic | Active | 63 mg | 54% | 28% | 1 mL | – | – | – | – | – | – | – | – | – | – | – | –
N#CCOC(=O)[C@H](Cc1ccccc1)NC(=O)[C@H](Cc1ccccc1)NC(=O)OCc1ccccc1 | Non-toxic | – | 61 mg | 43% | 30% | 2.1 mL | – | – | – | – | – | – | – | – | – | – | – | –
N#CCOC(=O)[C@H](Cc1ccccc1)NC(=O)OCc1ccccc1 | Non-toxic | Active | 39 mg | 99.9% | 55% | 0.2 mL | 6.6 days | inactive | Active | inactive | 68 | 86% | inactive | inactive | – | – | – | –
C[C@H](NC(=O)c1ccccc1)C(=O)OCC#N | Non-toxic | Active | 56 mg | 98.2% | 49% | 0.1 mL | 9.8 days | – | – | – | 101 | – | – | – | – | – | – | –
N#CCOC(=O)CNC(=O)OCc1ccccc1 | Non-toxic | Active | 48 mg | 29% | 45% | 2.2 mL | – | – | – | – | – | 58% | – | – | – | – | – | –
N#CCOC(=O)CNC(=O)c1ccccc1 | Non-toxic | Active | 55 mg | 40.2% | 50% | 2.85 mL | 10.5 days | – | – | – | 109 | – | – | – | – | – | – | –
CC(C)C(NC(=O)c1ccccc1)C(=O)OCC#N (configuration not stated) | Non-toxic | – | 82 mg | 99.9% | 24% | 0.07 mL | 10.5 days | – | – | – | 109 | – | – | – | – | – | – | –
N#CCOC(=O)CCCCCNC(=O)c1ccccc1 | Non-toxic | Active | 65 mg | 45.2% | 40% | 2.73 mL | 10.3 days | – | – | – | – | – | – | – | – | – | – | –
N#CCOC(=O)CCNC(=O)c1ccccc1 | Non-toxic | – | 75 mg | 11.6% | 31% | 4.96 mL | – | – | – | – | – | – | – | – | – | – | – | –
N#CCOC(=O)[C@@H]1CCCN1C(=O)c1ccccc1 | Non-toxic | – | 67 mg | 59.3% | 39% | 2.93 mL | 9 days | – | – | – | 93 | – | – | – | – | – | – | –
CC(C)C[C@H](NC(=O)c1ccccc1)C(=O)OCC#N | Non-toxic | – | 77 mg | 87.2% | 29% | 0.8 mL | 11.3 days | – | – | – | 117 | – | – | – | – | – | – | –
N#CCOC(=O)C(Cc1ccccc1)NC(=O)OCc1ccccc1 (configuration not stated) | Non-toxic | Active | 54 mg | 86% | 38% | 0.4 mL | – | – | – | – | – | – | – | – | – | – | – | –
CC(=O)N[C@@H](Cc1ccccc1)C(=O)OCC#N | Non-toxic | Active | 49 mg | 16% | 44% | 3.9 mL | – | – | – | – | – | – | – | – | – | – | – | –
Sc1ncnc2nc[nH]c12 [MERCAPTOPURINE ANHYDROUS] | – | Active | – | 99.6% | – | 0.7 mL | – | – | – | – | – | – | – | – | – | – | – | –
CCC(C)C(NC(=O)c1ccccc1)C(=O)OCC#N (configuration not stated) | Non-toxic | – | 89 mg | 46.6% | 18% | 2.97 mL | 11.8 days | – | – | – | 122 | – | – | – | – | – | – | –
COc1ccc2c(c1)c(CC(=O)O)c(C)n2C(=O)c1ccc(Cl)cc1 [INDOMETHACIN] | – | – | 97 mg | – | 0% | – | 9.66 days | – | – | – | 100 | – | – | – | 74% | 23 mg | – | –
O=c1[nH]cc(F)c(=O)[nH]1 [FLUOROURACIL] | – | – | – | – | – | – | 18 days | – | – | – | 186 | – | – | – | – | – | – | –
Cc1ccc(S(=O)(=O)N[C@@H](Cc2ccccc2)C(=O)CCl)cc1 [TPCK] | – | – | 31 mg | 100% | 56% | 0.01 mL | – | – | – | – | – | – | – | – | – | – | 210 µmol/kg | –
CC(NC(=O)c1ccccc1)C(=O)OCC#N (configuration not stated) | Non-toxic | Active | 87 mg | 43.3% | 25% | 2.91 mL | 9.7 days | – | – | – | 100 | – | – | – | – | – | – | –
N#CCOC(=O)[C@H](Cc1ccc(O)cc1)NC(=O)c1ccccc1 | Non-toxic | – | 75 mg | 42.3% | 41% | 1.98 mL | 11.3 days | – | – | – | 113 | – | – | – | – | – | – | –
Cc1ccc(S(=O)(=O)N[C@@H](Cc2ccccc2)C(=O)OCC#N)cc1 | Non-toxic | – | 69 mg | 97% | 21% | 0.4 mL | 9.1 days | – | – | – | 94 | – | – | – | – | – | – | –
N#CCOC(=O)[C@H](Cc1ccccc1)NC(=O)c1ccccc1 | Non-toxic | – | 43 mg | 47% | 51% | 1.8 mL | – | – | – | – | – | – | – | – | – | – | – | –
N[C@@H](Cc1ccc(N(CCCl)CCCl)cc1)C(=O)O [MELPHALAN] | – | – | – | – | – | – | – | – | – | – | – | 100% | – | – | – | – | – | 51%
N#CCOC(=O)CCCNC(=O)c1ccccc1 | Non-toxic | – | 68 mg | 43.1% | 37% | 2.78 mL | 10 days | – | – | – | 104 | – | – | – | – | – | – | –

Source: ChEMBL document CHEMBL3244350, “Antitumor and antiinflammatory agents: N-benzoyl-protected cyanomethyl esters of amino acids” (J Med Chem, 1979)
